Experimental data taken from ChEMBL document CHEMBL2401617, “Synthesis and biological evaluation of some novel thiazole compounds as potential anti-inflammatory agents” (2013).

Columns and labels:
Type in all cases: functional
Rattus norvegicus [1] = experiment: Antiinflammatory activity in albino Wistar rat assessed as inhibition of carrageenan-induced paw oedema at 10 mg/kg, po administered 1 hr prior to carrageenan challenge measured at 4 hrs by plethysmometeric analysis relative to control
Outline: (§1)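 Albino Wistar rats of either sex (130–150 g), 6 per group, fasted 12 h with water ad libitum. Indomethacin 10 mg/kg was given orally in 1 ml 20% v/v DMSO; controls received vehicle. One hour later, 0.1 ml 1% w/v carrageenan in 0.9% saline was injected subplantar into the left hind paw. Paw volume was read by plethysmometer at 0 and 1–4 h. % inhibition = [1 − (Vt/Vc)] × 100.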

Rattus norvegicus [2] = experiment: Antiinflammatory activity in albino Wistar rat assessed as inhibition of carrageenan-induced paw oedema at 10 mg/kg, po administered 1 hr prior to carrageenan challenge measured at 2 hrs by plethysmometeric analysis relative to control; outline: as §1
Rattus norvegicus [3] = experiment: Antiinflammatory activity in albino Wistar rat assessed as inhibition of carrageenan-induced paw oedema at 10 mg/kg, po administered 1 hr prior to carrageenan challenge measured at 1 hr post carrageenan challenge by plethysmometeric analysis relative to control; outline: as §1
Rattus norvegicus [4] = experiment: Antiinflammatory activity in albino Wistar rat assessed as inhibition of carrageenan-induced paw oedema at 10 mg/kg, po administered 1 hr prior to carrageenan challenge measured at 3 hrs by plethysmometeric analysis relative to control; outline: as §1

COc1ccc2c(c1)c(CC(=O)O)c(C)n2C(=O)c1ccc(Cl)cc1 [INDOMETHACIN]
inhibition in vivo at 10 mg/kg (Rattus norvegicus [1]): 91.3%
inhibition in vivo at 10 mg/kg (Rattus norvegicus [2]): 45.1%
inhibition in vivo at 10 mg/kg (Rattus norvegicus [3]): 10.5%
inhibition in vivo at 10 mg/kg (Rattus norvegicus [4]): 75.5%
